LMPTP inh: LMPTP (human) inhibition; P24666; recombinant LMPTP-A, OMFP fluorogenic substrate, fluorescence intensity; inhibition, % at 20 µM; 360,000 tested, 0.22% active; AID 651560;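 active = compounds that cut the enzyme signal by at least half of the control window in the single-dose screen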
Target sequence (P24666 whole entry, looked up): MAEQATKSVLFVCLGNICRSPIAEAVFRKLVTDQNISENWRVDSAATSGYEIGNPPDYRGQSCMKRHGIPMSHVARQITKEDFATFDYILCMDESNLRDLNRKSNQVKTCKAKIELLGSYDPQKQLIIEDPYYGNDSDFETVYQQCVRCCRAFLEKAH
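Test system – LMPTP-A enzyme · Amount – LMPTP-A at 0.625 nM final in the reaction · Buffer or medium – Bis-Tris pH 6.0, DTT, detergent · Reagent – OMFP 400 µM · Doses – single 20 µM dose · Schedule – reaction 50 min, room temperature, dark · Detection – fluorescence intensity of OMFP turnover product · Evaluation – percent inhibition versus substrate-only and uninhibited controls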
CASP6 VEID inh: inhibitors of human caspase-6. P55212. purified caspase-6, Z-VEID-R110 cleavage fluorescence. inhibition, % at 12.5 µM. 350,000 tested, 0.53% active. AID 686996;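 active = mean inhibition across replicates at least about 35%, with every replicate also reaching that limit, limit read from the data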
SUMO1 PPI mod: modulators of human SUMO1-mediated protein-protein interactions; SUMO1 binding to a labelled peptide, TR-FRET, 1 h; inhibition, % at 20 µM; 360,000 tested, 0.33% active; AID 602429; in the data active = inhibition above about 37%
STEP block: blocks human striatal-enriched tyrosine phosphatase | P54829 | recombinant STEP, OMFP fluorogenic substrate, fluorescence | inhibition, % at 20 µM | 360,000 tested, 0.25% active | AID 588621;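 active = inhibition at 20 µM, scaled per plate between control wells, above about 37%, limit read from the data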
Target sequence (P54829 whole entry, looked up): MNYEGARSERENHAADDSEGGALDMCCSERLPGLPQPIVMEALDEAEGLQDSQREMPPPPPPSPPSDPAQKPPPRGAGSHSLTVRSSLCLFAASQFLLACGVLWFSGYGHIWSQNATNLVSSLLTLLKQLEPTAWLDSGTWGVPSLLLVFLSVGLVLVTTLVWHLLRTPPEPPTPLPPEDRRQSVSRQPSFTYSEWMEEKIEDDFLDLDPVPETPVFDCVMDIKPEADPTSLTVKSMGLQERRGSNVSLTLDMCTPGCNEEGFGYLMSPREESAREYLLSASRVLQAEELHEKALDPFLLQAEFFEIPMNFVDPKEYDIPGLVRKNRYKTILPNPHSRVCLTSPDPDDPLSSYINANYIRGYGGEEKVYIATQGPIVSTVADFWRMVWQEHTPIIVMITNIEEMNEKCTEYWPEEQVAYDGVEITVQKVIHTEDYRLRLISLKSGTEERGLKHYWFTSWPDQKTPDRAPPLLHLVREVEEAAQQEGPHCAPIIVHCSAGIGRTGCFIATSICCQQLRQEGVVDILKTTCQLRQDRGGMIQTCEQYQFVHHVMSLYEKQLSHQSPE
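Test system: STEP tyrosine phosphatase / Reagent: OMFP at 25 µM / Doses: 20 µM, 1% DMSO / Read-out: percent inhibition scaled to no-enzyme and uninhibited-enzyme controls, plate-pattern corrected / Detection: FITC-channel fluorescence of OMFP product / Medium: Bis-Tris buffer pH 6.0, 2.5 mM DTT, 0.005% Tween 20 / Schedule: 20 min at room temperature, dark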
DNMT1 block: blocks human DNA methyltransferase DNMT1 | P26358 | DNMT1 molecular beacon, Hinp1I cleavage, fluorescence | inhibition (reported as % activation of signal), % at 10 µM | 360,000 tested, 0.83% active | AID 588458; in the data active = inhibition above about 50%
Scp-1 inhibitor: Scp-1 (human) phosphatase inhibition; inhibition, % at 20 µM; Recombinant Scp1, phosphopeptide, malachite green phosphate absorbance; 340,000 tested, 0.88% active; Q9GZU7;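 active = inhibition above about 50% at 20 µM, limit read from the data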
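Test system: SCP-1 phosphatase catalytic domain, residues 76-261 | Compound dosing: One concentration, 20 µM, with 1.0% DMSO | Schedule: 45 min room-temperature reaction, 5 min colour, 30 min stabiliser | Detection: Absorbance at 630 nm | Read-out basis: % inhibition of SCP-1 phosphate liberation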
Of the large screens only hits and unclear results are named; the others gave an inactive call. Compounds with a hit are over-represented: about 1.7% of the library has one in this group of screens.

O=C(NCC(c1ccco1)N1CCc2ccccc21)c1cccc([N+](=O)[O-])c1 (stereo unspecified)	CASP6 VEID inh 63
NC(=O)[C@@H]1CCCCNc2c(F)cc([N+](=O)[O-])cc2C(=O)N[C@@H](CCCN=C(N)N)C(=O)NCC(=O)N1	none
O=C1/C(=C/C=C/c2ccco2)SC(=S)N1c1ccc(O)cc1	LMPTP inh 58.1, CASP6 VEID inh 76.3, SUMO1 PPI mod 60.0, DNMT1 block 93.5, Scp-1 inhibitor 59.4
Oc1ccc(/C=N/N2CCCCC2)c(O)c1O	CASP6 VEID inh 38.6
COc1ccc(C)cc1N=Nc1ccc(O)c2ncccc12	none
Cc1cc(C)c(NC(=O)CN2CCN(C)CC2)c(C)c1	none
Cc1cc(N2CCCC2)ccc1NC(=O)CN1C(=O)NC2(CCCCC2)C1=O	CASP6 VEID inh 39.2
CN(C)CCNc1cccc2sc3ccc(O)cc3c(=O)c12	DNMT1 block 56.1 (no result: Scp-1 inhibitor)
N#Cc1c(Cl)nc(N/N=C/c2ccccc2)c(Cl)c1Cl	none
CC(C)c1ccc(S(=O)(=O)N2CCN(CC(=O)Nc3ccc(Cl)cc3F)CC2)cc1	none
COc1ccc(S(=O)(=O)N2CCOC23CCN(S(=O)(=O)c2ccc(C)cc2)CC3)cc1	CASP6 VEID inh 52
COc1cc(C(=O)OCC(=O)Nc2sccc2C(N)=O)cc(OC)c1OC	none
CC(=O)[C@@H]1[C@@H]2C(=O)N(Cc3ccccc3)C(=O)[C@@H]2C2c3ccccc3C=CN21 (stereo partly specified)	CASP6 VEID inh 61
O=C1CCC(=O)N1c1ccc(-c2nc3sc4c(c3c(=O)o2)CCC4)cc1	none
O=C(NCc1nc2ccccc2[nH]1)c1ccc([N+](=O)[O-])cc1	none
CC(=O)Nc1ccc(C(=O)N/N=C/c2cc(Br)cc(Br)c2O)cc1	none
C=CCOc1c(Br)cc(/C=N/O)cc1OCC	none (no result: CASP6 VEID inh)
COc1ccc(O)c(C(=O)c2cc(SCC(=O)O)c3nc4sc5c(c4c(=O)n3c2)CCCC5)c1	SUMO1 PPI mod 42
C/C(=N\NC(=O)c1ccccc1O)C1CC1	CASP6 VEID inh 42
Cn1c(=O)c(NCCO)c2c3c(cccc31)C(=O)c1ccccc1-2	DNMT1 block 142
O=C1C(=NO)CCc2ccccc21	CASP6 VEID inh 68
NN1C(=O)/C(=C\c2ccco2)SC1=S	CASP6 VEID inh 70.3, DNMT1 block 51.6
NC(CSC(c1ccccc1)(c1ccccc1)c1cccc2ccccc12)C(=O)O (stereo unspecified)	DNMT1 block 69 (no result: CASP6 VEID inh)
O=c1[nH]c(Nc2ccccc2)cc2ccccc12	none (no result: CASP6 VEID inh)
O/C=c1\ccc2cccc3nc(C(F)(F)F)nc1c23	DNMT1 block 50
CCN1CCc2c(sc(NC(=S)NC(=O)c3ccccc3)c2C#N)C1	LMPTP inh 58 (no result: CASP6 VEID inh)
Cc1ccc(NC(=O)N/C=C/c2ccco2)cc1C	DNMT1 block 56.7 (no result: CASP6 VEID inh)
O=S(=O)(O)c1cccc2c(N=Nc3ccc(O)c4ncccc34)cccc12	LMPTP inh 51.3, STEP block 50.9, Scp-1 inhibitor 94.9
COc1ccccc1N1C(=O)Cc2ccccc2C1=O	CASP6 VEID inh 49
O=C1c2ccccc2C(=O)N1/N=C/c1ccc(O)c(O)c1O	LMPTP inh 68.0 (no result: CASP6 VEID inh)
CCOC(=O)c1cc(-c2ccccc2)sc1NC(=O)COC	none
COC(=O)c1ccccc1NC(=O)CSc1nc(NC(=O)c2ccccc2)c2c(C)c(C)oc2n1	SUMO1 PPI mod 67 (no result: CASP6 VEID inh)
N#C/C(=C\c1coc2ccc(O)cc2c1=O)C(=O)Nc1nc2ccccc2s1	DNMT1 block 84
CSc1nc(NCC(C)O)c2c3c(sc2n1)CN(C)CC3 (stereo unspecified)	none
CCCCN1/C(=C/c2ccc3ccccc3[n+]2CC)Sc2ccccc21	none (no result: CASP6 VEID inh)
Cc1cccn2c(=O)c(C(=O)NC3CCCCC3C)c(O)nc12 (stereo unspecified)	none
O=C(NCc1ccco1)c1ccc(CS(=O)(=O)c2cccc(C(F)(F)F)c2)o1	SUMO1 PPI mod 55.0 (no result: CASP6 VEID inh)
O=C(Nc1ccc(Cl)c(S(=O)(=O)N2CCOCC2)c1)c1ccccn1	none
COCC(=O)N1CC2(C1)[C@@H](c1ccc(-c3cccc(C)c3)cc1)[C@@H](CO)N2C(=O)C1CC1	none (no result: LMPTP inh, SUMO1 PPI mod, STEP block, DNMT1 block, Scp-1 inhibitor)
O=C(O)C1Nc2c(Cl)cc(Cl)cc2C2C=CCC12 (stereo unspecified)	LMPTP inh 87, SUMO1 PPI mod 103, STEP block 41, DNMT1 block 88, Scp-1 inhibitor 72 (no result: CASP6 VEID inh)
CC(C)c1ccc(NC(=O)C2C3C=CC(CC3)C2C(=O)O)cc1 (stereo unspecified)	none
CCN=C(N/N=C/c1ccc([N+](=O)[O-])cc1)SC	Scp-1 inhibitor 104 (no result: CASP6 VEID inh)
Cc1ccc(C)c(NC(=S)N(CCc2ccncc2)C(C)C)c1	none
COc1ccc(C(=O)N2CCN(C)C(C)C2)cc1OC1CCN(C(C)=O)CC1 (stereo unspecified)	none
O=C1C=C(N2CCCCC2)c2ccccc2C1=O	CASP6 VEID inh 100, SUMO1 PPI mod 66, DNMT1 block 89
Cc1ccc(S(=O)(=O)N2CCN(C(=O)COC(=O)/C=C/c3ccc(C(F)(F)F)cc3)CC2)c(C)c1	none
CCc1ccc(N(CC(=O)NC(C)(C)C)C(=O)CNC(=O)c2cccs2)cc1	none
Cc1ccc(C(=O)N/C(=C\c2ccco2)C(=O)NCCCN2CCOCC2)cc1C	none
CC(NS(=O)(=O)c1ccc(OCC(=O)N2CCOCC2)c(Cl)c1)c1ccccc1 (stereo unspecified)	none (no result: CASP6 VEID inh)
O=C1/C(=C/c2ccco2)SC(=S)N1c1cccnc1	LMPTP inh 74.7, CASP6 VEID inh 83.3, SUMO1 PPI mod 107.4, STEP block 78.8, DNMT1 block 99.4, Scp-1 inhibitor 87.0
C[C@@H]1CN([C@@H](C)CO)C(=O)c2cc(NS(=O)(=O)c3ccc(Cl)cc3)ccc2O[C@H]1CN(C)Cc1ccc(-c2ccccc2)cc1	none (no result: LMPTP inh, SUMO1 PPI mod, STEP block, DNMT1 block, Scp-1 inhibitor)
Cc1c(NS(=O)(=O)c2cc(C(=O)O)ccc2Cl)c(=O)n(-c2ccccc2)n1C	none
COCCNC(=O)c1ccc2ccccc2n1	none (no result: CASP6 VEID inh)
O=[N+]([O-])c1ccc(S(=O)(=O)N2CCC3(CC2)OCCN3S(=O)(=O)c2cccs2)cc1	CASP6 VEID inh 36
N=C1/C(=C\c2ccc(-c3cccc(Cl)c3)o2)C(=O)N=C2SC=C(c3ccccc3)N12	DNMT1 block 60.9
O=C1NC(=O)C2(CCC(C3CCCCC3)CC2)N1 (stereo unspecified)	none
C[C@@H]1CN([C@H](C)CO)C(=O)Cc2cc(NC(=O)c3ccncc3)ccc2O[C@@H]1CN(C)C(=O)Nc1ccc(C(F)(F)F)cc1	none (no result: LMPTP inh, SUMO1 PPI mod, STEP block, DNMT1 block, Scp-1 inhibitor)
NS(=O)(=O)c1cccc(NC(=O)COC(=O)CC2Sc3ccccc3NC2=O)c1 (stereo unspecified)	none
